The source of these data is ChEMBL document CHEMBL1799931, “Synthesis, evaluation and metabolic studies of radiotracers containing a 4-(4-[18F]-fluorobenzyl)piperidin-1-yl moiety for the PET imaging of NR2B NMDA receptors” (Eur J Med Chem, 2011).

The subject of one data set is Mus musculus. In words: Analgesic activity in po dosed mouse assessed as licking behavior measured after 20 to 25 mins by formalin test. The format is functional, organism-based. The conditions noted are these: Mus musculus, po; read-out: ED50.
Data set [1] has as its target T1, Glutamate NMDA receptor; GRIN1/GRIN2B (Homo sapiens, UniProt Q05586+Q13224). In words: Displacement of [3H]-Ro-256981 from recombinant NR1/NR2B receptor. The data set is classed as protein-complex assay.
Data set [2] has as its target Glutamate NMDA receptor; GRIN1/GRIN2A (Homo sapiens) (UniProt Q05586+Q12879). Description: Antagonist activity against NR1a/NR2A receptor transfected in human HEK293 cells assessed as inhibition of NMDA-induced Ca2+ influx at 10 uM. The format is functional, cell-based. In outline: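 HEK293 cells co-transfected 1:1 with NR1-1a plus NR2A-GFP or NR2B-GFP, D-APV (100 µM) after transfection, used at 24 h. Cells loaded with Fura-2/AM 45 min at 37 °C, then held in HBBSS with glycine, pH 7.45, at room temperature under perfusion. NMDA 100 µM for 30 s; ligands applied 60 s before and during.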

In a further data set the test system is Muscle tissue. In words: Biodistribution in Sprague-Dawley rat muscle at 3.2 to 18.6 MBq, iv after 120 mins by micro PET analysis. The format is ADME, organism-based. The conditions noted are these: in vivo, 2 h. In outline:
(§1)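 Male Sprague-Dawley rats (235-310 g) under isoflurane got 18F radiotracer (3.2-18.6 MBq) by tail-vein catheter, n = 3. Dynamic microPET scan for 120 min, then ex vivo tissue counting at 120 min post-injection. Values are %ID/g ± SEM.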

A short description of data set [3]: Biodistribution in Sprague-Dawley rat fat at 3.2 to 18.6 MBq, iv after 120 mins by micro PET analysis. The data set is classed as ADME, organism-based, Adipose tissue. The settings on record: in vivo, 2 h. In short, it runs like this:
as §1

In a further data set the test system is Brain. In words: Biodistribution in Sprague-Dawley rat brain at 3.2 to 18.6 MBq, iv after 120 mins by micro PET analysis. The format is ADME, organism-based. The conditions noted are these: in vivo, 2 h. In outline: as §1
The test system of the next data set is Bone. Description: Biodistribution in Sprague-Dawley rat bone at 3.2 to 18.6 MBq, iv after 120 mins by micro PET analysis. The settings on record: in vivo, 2 h. The data set is classed as ADME, organism-based, Bone element. In short, it runs like this:
as §1

In a further data set the test system is Thymus. In words: Biodistribution in Sprague-Dawley rat thymus at 3.2 to 18.6 MBq, iv after 120 mins by micro PET analysis. The format is ADME, organism-based. The settings on record: in vivo, 2 h. In outline: as §1
Data set [4] is described as follows: Metabolic stability in Sprague-Dawley rat plasma assessed as half life by radio thin layer chromatography analysis. The format is ADME, cell-free. In short, it runs like this:
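Anesthetized male Sprague-Dawley rats (235-330 g) given radiotracer (3.2-15.1 MBq). Femoral arterial blood was sampled over 90 min and plasma gamma-counted. Plasma was diluted with acetonitrile, centrifuged and run on silica radio-TLC with cold reference, giving parent and radiometabolite fractions.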

A further data set concerns Lung. Description: Biodistribution in Sprague-Dawley rat lung at 3.2 to 18.6 MBq, iv after 120 mins by micro PET analysis. The data set is classed as ADME, organism-based. The conditions noted are these: in vivo, 2 h. In outline: as §1
The subject of another data set is Heart. Description: Biodistribution in Sprague-Dawley rat heart at 3.2 to 18.6 MBq, iv after 120 mins by micro PET analysis. The data set is classed as ADME, organism-based. The settings on record: in vivo, 2 h. In outline: as §1
The test system of the next data set is Pancreas. In words: Biodistribution in Sprague-Dawley rat pancreas at 3.2 to 18.6 MBq, iv after 120 mins by micro PET analysis. The format is ADME, organism-based. The settings on record: in vivo, 2 h. In short, it runs like this:
as §1

In the next data set the test system is Liver. Description: Biodistribution in Sprague-Dawley rat liver at 3.2 to 18.6 MBq, iv after 120 mins by micro PET analysis. The format is ADME, organism-based. The conditions noted are these: in vivo, 2 h. In outline: as §1
The test system of a further data set is Spleen. In words: Biodistribution in Sprague-Dawley rat spleen at 3.2 to 18.6 MBq, iv after 120 mins by micro PET analysis. The format is ADME, organism-based. The settings on record: in vivo, 2 h. In outline:
as §1

For a further data set, the system named is Kidney. In words: Biodistribution in Sprague-Dawley rat kidney at 3.2 to 18.6 MBq, iv after 120 mins by micro PET analysis. The data set is classed as ADME, organism-based. The conditions noted are these: in vivo, 2 h. In short, it runs like this: as §1
Data set [5] can be described thus: Biodistribution in Sprague-Dawley rat urine at 3.2 to 18.6 MBq, iv after 120 mins by micro PET analysis. The format is ADME, organism-based. The conditions noted are these: in vivo, 2 h. In short, it runs like this:
as §1

In data set [6] the test system is Rattus norvegicus. Description: Biodistribution in Sprague-Dawley rat bladder at 3.2 to 18.6 MBq, iv after 120 mins by micro PET analysis. The conditions noted are these: in vivo, 2 h. The format is ADME, organism-based, Urinary bladder. In short, it runs like this: as §1
For another data set, the system named is Intestine. In words: Biodistribution in Sprague-Dawley rat intestine at 3.2 to 18.6 MBq, iv after 120 mins by micro PET analysis. The format is ADME, organism-based. The conditions noted are these: in vivo, 2 h. In short, it runs like this: as §1
The next data set relates to Hippocampus. In words: Biodistribution in Sprague-Dawley rat hippocampus at 3.2 to 18.6 MBq, iv after 120 mins by micro PET analysis. The settings on record: in vivo, 2 h.
The test system of the next data set is Cerebellum. In words: Biodistribution in Sprague-Dawley rat cerebellum at 3.2 to 18.6 MBq, iv after 120 mins by micro PET analysis. The settings on record: in vivo, 2 h.
A short description of data set [7]: Metabolic stability in Sprague-Dawley rat assessed as unmetabolized parent compound in urine at 10 mg/kg, iv after 1 hr by MS/MS analysis. The format is ADME, organism-based. More on the design: dose 10 mg/kg, route intravenous. The settings on record: in vivo. In short, it runs like this:
(§2)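 Two anesthetized male Sprague-Dawley rats got 10 mg/kg in sterile water by tail vein; two controls got sterile water at 1 mL/kg. Rats were kept awake 1 h, then decapitated. Plasma and urine went to LC-MS/MS, full scans compared with control.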

In the next data set the test system is Plasma. Description: Metabolic stability in Sprague-Dawley rat assessed as unmetabolized parent compound in plasma at 10 mg/kg, iv after 1 hr by MS/MS analysis. The data set is classed as ADME, organism-based. More on the design: dose 10 mg/kg, route intravenous. The conditions noted are these: in vivo. In outline:
as §2

The subject of data set [8] is Rattus norvegicus. In words: Analgesic activity against carrageenan-induced mechanical hyperalgesia in iv dosed rat. The format is functional.
Data set [9] is described as follows: Half life in rat plasma. The data set is classed as ADME, cell-free.
Data set [10] concerns the target T1, Glutamate NMDA receptor; GRIN1/GRIN2B. In words: Antagonist activity against NR1a/NR2B receptor transfected in human HEK293 cells assessed as inhibition of NMDA-induced Ca2+ influx. The format is functional, cell-based.
Data set [11] has the same target. Description: Antagonist activity at human NR1a/NR2B receptor expressed in mouse fibroblast LMTK cells assessed as inhibition of Glu/Gly induced Ca2+ influx. The format is functional, cell-based.

T1 sequence (Q13224 whole entry, other chains not shown, the tested form may be a part): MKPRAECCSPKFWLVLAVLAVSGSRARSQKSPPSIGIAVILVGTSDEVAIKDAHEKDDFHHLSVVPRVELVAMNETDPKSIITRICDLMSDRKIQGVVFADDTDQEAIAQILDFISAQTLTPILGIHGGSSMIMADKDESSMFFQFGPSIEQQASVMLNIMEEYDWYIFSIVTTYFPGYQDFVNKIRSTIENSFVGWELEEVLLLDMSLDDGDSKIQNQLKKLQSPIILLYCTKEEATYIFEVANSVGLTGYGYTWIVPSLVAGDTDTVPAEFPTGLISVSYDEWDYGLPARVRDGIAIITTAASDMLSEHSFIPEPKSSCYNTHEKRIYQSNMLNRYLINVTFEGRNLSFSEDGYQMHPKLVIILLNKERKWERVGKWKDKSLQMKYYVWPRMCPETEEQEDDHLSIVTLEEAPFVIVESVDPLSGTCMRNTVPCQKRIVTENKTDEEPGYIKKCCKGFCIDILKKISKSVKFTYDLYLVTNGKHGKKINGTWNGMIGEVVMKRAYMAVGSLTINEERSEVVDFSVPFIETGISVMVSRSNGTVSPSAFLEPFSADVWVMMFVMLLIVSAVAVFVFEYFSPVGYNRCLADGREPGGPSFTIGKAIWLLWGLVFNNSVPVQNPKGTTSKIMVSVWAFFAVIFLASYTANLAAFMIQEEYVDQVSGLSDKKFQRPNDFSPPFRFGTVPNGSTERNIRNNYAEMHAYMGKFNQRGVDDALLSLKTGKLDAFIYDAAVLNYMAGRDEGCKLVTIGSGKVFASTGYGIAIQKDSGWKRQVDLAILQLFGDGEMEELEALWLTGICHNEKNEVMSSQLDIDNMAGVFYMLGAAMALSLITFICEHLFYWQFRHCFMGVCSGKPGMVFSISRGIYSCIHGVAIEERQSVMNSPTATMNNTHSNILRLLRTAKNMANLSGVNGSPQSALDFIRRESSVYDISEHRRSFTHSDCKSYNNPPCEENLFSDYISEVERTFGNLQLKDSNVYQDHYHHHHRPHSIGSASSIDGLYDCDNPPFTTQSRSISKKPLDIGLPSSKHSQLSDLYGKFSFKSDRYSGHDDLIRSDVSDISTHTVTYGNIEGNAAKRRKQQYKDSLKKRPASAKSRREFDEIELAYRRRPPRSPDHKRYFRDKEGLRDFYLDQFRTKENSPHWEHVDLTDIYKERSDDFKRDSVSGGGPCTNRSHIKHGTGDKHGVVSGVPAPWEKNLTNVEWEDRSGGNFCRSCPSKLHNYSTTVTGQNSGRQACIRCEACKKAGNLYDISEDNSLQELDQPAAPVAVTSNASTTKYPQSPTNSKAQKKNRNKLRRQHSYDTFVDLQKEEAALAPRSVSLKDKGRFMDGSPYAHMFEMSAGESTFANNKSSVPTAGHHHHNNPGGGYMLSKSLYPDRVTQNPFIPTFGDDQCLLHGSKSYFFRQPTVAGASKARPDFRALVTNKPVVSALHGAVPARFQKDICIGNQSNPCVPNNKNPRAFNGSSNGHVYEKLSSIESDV

For the molecule `O=C(Nc1ccc2[nH]c(O)nc2c1)C(=O)N1CCC(Cc2ccc(F)cc2)CC1`, the ED50 with Mus musculus is 0.5 mg/kg. The IC50 in [1] stood at 5 nM.

For the molecule `O=C(Nc1ccc2nc(O)oc2c1)C(=O)N1CCC(Cc2ccc(F)cc2)CC1` [RADIPRODIL], in the data set with Mus musculus, the ED50 was 7.7 mg/kg. Also, in data set [2], the inhibition was 10.1%.

With `Oc1ccc2[nH]c(CN3CCC(Cc4ccc([18F])cc4)CC3)nc2c1`, the Drug uptake was 0.044 % ID/g in the data set with Muscle tissue; 0.098 % ID/g in data set [3]; 0.035 % ID/g with Brain; 1.576 % ID/g in the data set with Bone; 0.225 % ID/g in the data set on Thymus; 0.445 % ID/g in the data set on Lung. The Drug uptake in the data set on Heart worked out at 0.068 % ID/g; in the data set on Pancreas, 0.391 % ID/g; in the data set with Liver, 2.255 % ID/g; with Spleen, 0.305 % ID/g; with Kidney, 0.384 % ID/g; in data set [5], 1.327 % ID/g. The Drug uptake with Rattus norvegicus [6] came to 0.373 % ID/g; in the data set on Intestine it was 0.188 % ID/g; in the data set on Hippocampus, 0.037 % ID/g; in the data set on Cerebellum, 0.035 % ID/g. For the same molecule, the half-life in data set [4] stood at 35 min.

`Fc1ccc(CC2CCNCC2)cc1`: the Stability result (in data set [7]; in the data set on Plasma) was “Unstable” each time.

As for `Oc1ccc2nc(CN3CCC(Cc4ccccc4)CC3)[nH]c2c1`, the median effective dose (ED50) in the data set on Rattus norvegicus [8] is 3.3 mg/kg. The half-life in data set [9] is more than 480 min. Further, in data set [10], the half-inhibitory concentration (IC50) was found to be 209 nM.

Turning to `O=C(Nc1ccc2nc(O)oc2c1)C(=O)N1CCC(Cc2ccccc2)CC1`, in the data set with Mus musculus, the ED50 worked out at 0.5 mg/kg. In data set [1], the IC50 was found to be 4 nM.

In the case of `CS(=O)(=O)Nc1ccc2nc(CN3CCC(Cc4ccccc4)CC3)[nH]c2c1`, the IC50 in [11] stood at 1.4 nM; in data set [10], 50.3 nM.

On to `O=C(Nc1ccc2[nH]c(=O)[nH]c2c1)C(=O)N1CCC(Cc2ccccc2)CC1`, for which the 50% inhibitory concentration (IC50) in data set [1] came out at 8 nM.

For the molecule `CC(C(O)c1ccc(O)cc1)N1CCC(Cc2ccccc2)CC1` (configuration not stated), the inhibition in [2] came to 22.3%.
